Our source for the IC50 and Efficacy values is ChEMBL document CHEMBL1134126, “Phenylcyanoguanidines as inhibitors of glucose-induced insulin secretion from beta cells” (Bioorg Med Chem Lett, 2001).

Each structure is given as a SMILES string.

One may read the IC50 as the concentration that inhibits the measured activity by half. Higher therefore signals a need for much substance.

For test [1], the species on record is Rattus norvegicus. In words: In vitro ability to relax phenylephrine contracted rat aorta rings. It counts as functional.
Test [2] is described as follows: In vitro membrane potential on murine beta-TC3 cells; NA= not active. The class given is functional, Mus musculus.
The test system of test [3] is Beta-TC6. In words: Percent efficacy of compound for the in vitro inhibition of insulin release from murine beta-TC6 cells. It counts as functional, Mus musculus. The essentials: (§1)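 βTC6 cells washed twice in NN buffer (pH-buffered Krebs-type saline with HEPES) plus 0.1% BSA, preincubated 60 min, then incubated 3 h with 22 mM glucose, 0.1 mM IBMX and serial compound dilutions. Supernatant insulin measured by competition ELISA against rat insulin standards with peroxidase-labelled insulin and TMB read-out. EC50 (potency) and percentage inhibition (efficacy) derived from curves; at least two experiments.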

Test [4] relates to Beta-TC6. The test can be described thus: In vitro inhibition of insulin release from murine beta-TC6 cells. The following applies: Mus musculus. The class given is functional, cell-based. The procedure, abridged:
as §1

The nature of test [5]: In vitro membrane potential on murine beta-TC3 cells. It counts as functional. The following applies: Mus musculus.
Test [6] is filed under the species Rattus norvegicus. The test can be described thus: Concentration required for the inhibition of insulin release from rat islets. It counts as functional. The essentials:
(§2)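 Rat islets isolated by collagenase digestion and Ficoll gradient (40–13%), cultured overnight in RPMI/10% FCS/11 mM glucose, then 10 islets per well overnight in DMEM/10% FCS/3 mM glucose. Tested as for βTC6: NN buffer with 0.1% BSA, 3 h with 22 mM glucose and compound dilutions, no IBMX; insulin by competition ELISA.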

Test [7] is described as follows: In vitro membrane potential on murine betaTC3 cells; NA=not active. The class given is functional, Mus musculus.
For test [8], the species on record is Rattus norvegicus. The test can be described thus: Compound was evaluated for the inhibition of insulin release from rat islets. It counts as functional. The procedure, abridged: as §2

On to `CCC(C)(C)/N=C(\NC#N)Nc1cccnc1`, for which half-maximal inhibition in the test listed under Rattus norvegicus [1] (IC50) was put at 0.25 µM.
Turning to `CCC(C)(C)/N=C(\NC#N)Nc1cc(C(F)(F)F)cc(C(F)(F)F)c1`, the concentration for half-maximal inhibition (IC50) result is “Not Active” in test [2] and 0.9 µM in the test listed under Rattus norvegicus [1].
For the compound `COc1cc(N/C(=N/CCC(C)C)NC#N)cc(C(F)(F)F)c1`, the Efficacy in the test on Beta-TC6 [3] worked out at 79%. Besides, the concentration for half-maximal inhibition (IC50) was determined as 3.9 µM in the test on Beta-TC6 [4], 13 µM in test [5], 4.8 µM in the test listed under Rattus norvegicus [6] and 79 µM in the test filed under Rattus norvegicus [1].
Consider `CCC(C)(C)/N=C(\NC#N)Nc1cc(Cl)cc(Cl)c1`, for which the values for the IC50 result (in test [7]; in the test on Beta-TC6 [4]; in the test filed under Rattus norvegicus [1]) were “Not Active”, 2.3 µM and 0.3 µM, respectively. Moreover, the Efficacy with Beta-TC6 [3] stood at 57%.
Turning to `CCC/N=C(\NC#N)Nc1cc(C(F)(F)F)cc(C(F)(F)F)c1`, in the test on Beta-TC6 [3], the Efficacy came out at 58%. Besides, the half-maximal inhibitory concentration (IC50) in the test with Beta-TC6 [4] is 5 µM; in test [5] it was 0.9 µM; in the test listed under Rattus norvegicus [1], 12.4 µM.
Regarding `CC(/N=C(\NC#N)Nc1cc(Cl)cc(Cl)c1)C(C)(C)C` (configuration not stated), in the test with Beta-TC6 [3], the Efficacy was 86%. In addition, the concentration for half-maximal inhibition (IC50) came out at 26.7 µM in the test on Beta-TC6 [4], 19 µM in test [5], 2.2 µM in the test listed under Rattus norvegicus [6] and 0.5 µM in the test listed under Rattus norvegicus [1].
Regarding `CCC/N=C(\NC#N)Nc1cc(Cl)cc(Cl)c1`, the Efficacy in the test on Beta-TC6 [3] is on record as 50%. Also, the IC50 with Beta-TC6 [4] came to 3.7 µM; in test [5], 36 µM; in the test filed under Rattus norvegicus [1], 31 µM.
In the test on Beta-TC6 [3], `CC(/N=C(\NC#N)Nc1cc(C(F)(F)F)cc(C(F)(F)F)c1)C(C)(C)C` (configuration not stated) registered an Efficacy of 78%. Moreover, the IC50 in the test on Beta-TC6 [4] was 4.6 µM; in test [2], “Not Active”; in the test listed under Rattus norvegicus [1], 8.7 µM.
On to `CC(C)CC/N=C(\NC#N)Nc1cc(C(F)(F)F)cc(C(F)(F)F)c1`, for which the Efficacy in the test with Beta-TC6 [3] is reported as 77%. For the same compound, the values for the half-inhibitory concentration (IC50) (in the test on Beta-TC6 [4]; in test [5]; in the test listed under Rattus norvegicus [1]) were 2 µM, 0.5 µM and 5.6 µM, respectively.
`CC(C)CC/N=C(\NC#N)Nc1cc(Cl)cc(Cl)c1`: in the test on Beta-TC6 [3], the Efficacy is reported as 72%. Further, the IC50 with Beta-TC6 [4] was determined as 0.7 µM; in test [5], 4 µM; in the test listed under Rattus norvegicus [1], 18.7 µM.
In the case of `CC(/N=C(\NC#N)Nc1cccc(C(F)(F)F)c1)C(C)(C)C` (configuration not stated), the Efficacy in the test on Beta-TC6 [3] amounted to 29%. The figures for the 50% inhibitory concentration (IC50) (in the test on Beta-TC6 [4]; in test [5]; in the test filed under Rattus norvegicus [1]) were more than 100 µM, more than 100 µM and 88 µM, respectively.
`CC1=Nc2ccc(Cl)cc2S(=O)(=O)N1` [DIAZOXIDE] showed an Efficacy in the test on Beta-TC6 [3] of 23%. Further, the half-maximal inhibitory concentration (IC50) is 22.4 µM in the test with Beta-TC6 [4], 77.4 µM in test [5], 11.5 µM in the test filed under Rattus norvegicus [1] and 6.1 µM in the test listed under Rattus norvegicus [8].
In turn, `CC(N/C(=N\C#N)Nc1ccncc1)C(C)(C)C` (configuration not stated) [PINACIDIL ANHYDROUS] gave a half-maximal inhibitory concentration (IC50) in the test filed under Rattus norvegicus [1] of 1.5 µM.
